Consider six compounds from ChEMBL document CHEMBL1154048, “Design, synthesis and pharmacological evaluation of new 1-[3-(4-arylpiperazin-1-yl)-2-hydroxy-propyl]-3,3-diphenylpyrrolidin-2-one derivatives with antiarrhythmic, antihypertensive, and alpha-adrenolytic activity” (Eur J Med Chem, 2009).

Each structure is given as a SMILES string.

For the assay, the target named is T1, Adrenergic receptor alpha-2 (Rattus norvegicus, UniProt P22086+P19328+P22909).
T1 sequence (P22086 whole entry): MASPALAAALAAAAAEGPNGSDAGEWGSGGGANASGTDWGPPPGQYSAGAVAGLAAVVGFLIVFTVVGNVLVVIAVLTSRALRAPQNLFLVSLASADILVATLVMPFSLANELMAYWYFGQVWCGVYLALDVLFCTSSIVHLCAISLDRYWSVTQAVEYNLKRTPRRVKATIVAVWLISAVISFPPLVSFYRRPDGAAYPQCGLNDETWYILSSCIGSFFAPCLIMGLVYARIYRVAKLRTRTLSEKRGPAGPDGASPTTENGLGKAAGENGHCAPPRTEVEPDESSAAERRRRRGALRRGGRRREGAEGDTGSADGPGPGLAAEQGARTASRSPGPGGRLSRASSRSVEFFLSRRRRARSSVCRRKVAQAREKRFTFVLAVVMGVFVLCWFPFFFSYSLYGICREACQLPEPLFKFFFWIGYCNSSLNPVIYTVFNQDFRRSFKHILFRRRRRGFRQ
T1 sequence (P19328 whole entry): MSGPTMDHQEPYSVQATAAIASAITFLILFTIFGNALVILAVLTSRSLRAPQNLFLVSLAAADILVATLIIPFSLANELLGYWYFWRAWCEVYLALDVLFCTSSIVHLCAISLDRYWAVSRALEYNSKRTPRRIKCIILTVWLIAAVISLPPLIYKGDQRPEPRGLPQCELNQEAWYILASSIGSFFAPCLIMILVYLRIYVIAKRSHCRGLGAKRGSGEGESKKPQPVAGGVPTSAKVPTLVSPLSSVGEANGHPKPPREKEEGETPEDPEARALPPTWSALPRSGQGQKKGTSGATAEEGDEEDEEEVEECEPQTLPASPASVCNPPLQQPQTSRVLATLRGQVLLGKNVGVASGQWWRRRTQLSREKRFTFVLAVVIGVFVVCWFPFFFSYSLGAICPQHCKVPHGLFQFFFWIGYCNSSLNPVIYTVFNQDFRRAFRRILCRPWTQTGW
T1 sequence (P22909 whole entry): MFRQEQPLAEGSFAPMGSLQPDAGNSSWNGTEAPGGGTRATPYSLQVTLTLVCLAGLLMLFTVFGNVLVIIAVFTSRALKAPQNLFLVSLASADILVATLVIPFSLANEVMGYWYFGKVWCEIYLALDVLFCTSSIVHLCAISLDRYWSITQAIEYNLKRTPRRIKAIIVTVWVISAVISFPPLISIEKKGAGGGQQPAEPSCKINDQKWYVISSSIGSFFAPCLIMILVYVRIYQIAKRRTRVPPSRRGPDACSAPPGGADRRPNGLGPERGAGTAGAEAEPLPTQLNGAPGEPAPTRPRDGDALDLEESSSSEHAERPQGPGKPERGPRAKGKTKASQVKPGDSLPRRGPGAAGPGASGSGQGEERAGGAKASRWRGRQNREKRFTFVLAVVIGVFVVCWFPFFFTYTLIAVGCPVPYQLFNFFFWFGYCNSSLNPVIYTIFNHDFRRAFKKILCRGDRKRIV
The assay is described as follows: Displacement of [3H]clonidine from alpha2 adrenergic receptor in rat cerebral cortex by liquid scintillation counting. In kind it is tissue-based. Put shortly:
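Rat cerebral cortex membranes were prepared in ice-cold 50 mM Tris–HCl pH 7.6 (20 000 × g, 20 min, 0–4 °C, washed twice). They were incubated with [3H]clonidine 2 nM and seven to eight compound concentrations (10^-11–10^-4 M), with excess unlabelled clonidine defining nonspecific binding. Samples were glass-fiber filtered and counted by liquid scintillation, in duplicate. Ki was calculated by Cheng–Prusoff.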
In general terms: In a radioligand displacement assay an active substance lowers the binding of a labelled ligand.
As a reminder, the pKi is the Ki on a negative log10 scale, so that one unit is a factor of ten. The low end stands for a high Ki, the high end for a low Ki. The compound `COc1ccccc1N1CCN(CC(O)CN2CCC(c3ccccc3)(c3ccccc3)C2=O)CC1.Cl.Cl` (stereo unspecified) had a pKi of 6.68. Compound `Cl.Cl.O=C1N(CC(O)CN2CCN(c3ccccc3)CC2)CCC1(c1ccccc1)c1ccccc1` (stereo unspecified) displayed a pKi of 6.64. For the compound `Cl.Cl.O=C1N(CC(O)CN2CCN(c3ccccc3C(F)(F)F)CC2)CCC1(c1ccccc1)c1ccccc1` (stereo unspecified), the pKi is 5.29. Turning to `CCOc1ccccc1N1CCN(CC(O)CN2CCC(c3ccccc3)(c3ccccc3)C2=O)CC1.Cl.Cl` (stereo unspecified), the pKi amounted to 6.38.

Regarding `Cc1ccccc1N1CCN(CC(O)CN2CCC(c3ccccc3)(c3ccccc3)C2=O)CC1.Cl.Cl` (stereo unspecified), the pKi amounted to 6.51. For `COc1ccc(N2CCN(CC(O)CN3CCC(c4ccccc4)(c4ccccc4)C3=O)CC2)cc1.Cl.Cl` (stereo unspecified), the pKi amounted to 6.
